# Test results reported in ChEMBL document CHEMBL4038284, “Synthesis of novel quinoline-based 4,5-dihydro-1H-pyrazoles as potential anticancer, antifungal, antibacterial and antiprotozoal agents” (Eur J Med Chem, 2017).
# Activity calls are given as the source filed them. The calls are words filed in the database; no cut-off is given here.
# Columns and labels:
# Candida albicans [1] = assay: Growth inhibition of Candida albicans ATCC 10231 at 7.8 ug/ml incubated for 48 hrs under dark condition by broth microdilution method relative to control; assay type: functional; details: ATCC 10231, 48 h, read-out: GI
# Method in brief: (§1)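 CLSI M27-A3 broth microdilution in RPMI-1640, DMSO ≤1%. Inoculum 1-5 × 10^3 CFU/mL. Incubated 48 h at 30 °C, dark. % inhibition = 100 − (OD405 test − sterility control)/(OD405 growth control − sterility control), with growth and sterility control wells. Triplicate.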
# SF-539 = assay: Growth inhibition of human SF539 cells at 10 uM incubated for 48 hrs by sulforhodamine B assay; assay type: functional, cell-based
# Method in brief: (§2)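 NCI 60-line panel, single 10 μM dose. Cells were grown in RPMI-1640 with 5% FBS and 2 mM L-glutamine and pre-incubated 24 h before compound addition (DMSO stock). Exposure was 48 h at 37 °C, 5% CO2. Cells were fixed with cold TCA (10% final), stained with 0.4% SRB, bound dye dissolved in 10 mM Tris base, A515 read. Growth was taken relative to time-zero and untreated control plates.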
# Staphylococcus aureus [2] = assay: Antibacterial activity against vancomycin-intermediate Staphylococcus aureus after 24 hrs by resazurin dye based microdilution assay; assay type: functional
# Method in brief: (§3)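 MIC taken as the lowest concentration giving visible inhibition and/or by resazurin (1 mg/mL). Gentamicin was the control. Run in duplicate, repeated at least three times.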
# Leishmania panamensis = assay: Antileshmanial activity against EpiR/GFP fused Leishmania panamensis MHOM/CO/87/UA140 intracellular amastigotes infected in human […] cells after 72 hrs by flow cytometric method; assay type: functional, cell-based; details: MHOM/CO/87/UA140, 72 h
# Method in brief: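 PMA-treated U-937 cells (3 × 10^5 cells/mL) infected with stationary-phase GFP L. panamensis promastigotes (15:1), 3 h at 34 °C, then washed. After 24 h, compounds added at 50, 12.5, 3.125 and 0.78 µg/mL for 72 h at 37 °C. EC50 by Probit; triplicate, two experiments.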
# EKVX = assay: Growth inhibition of human EKVX cells at 10 uM incubated for 48 hrs by sulforhodamine B assay; assay type: functional, cell-based
# Method in brief: (§4)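 NCI 60-cell-line screen at a single 10 µM dose. Cells in RPMI-1640 with 5% FBS and 2 mM L-glutamine, pre-incubated 24 h, then treated for 48 h at 37 °C. TCA fixation, sulforhodamine B staining, absorbance at 515 nm. Percentage growth calculated against time-zero and untreated controls.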
# Candida albicans [3] = assay: Growth inhibition of Candida albicans ATCC 10231 at 62.5 ug/ml incubated for 48 hrs under dark condition by broth microdilution method relative to control; assay type: functional; details: ATCC 10231, 48 h, read-out: GI; method in brief: as §1
# Candida albicans [4] = assay: Growth inhibition of Candida albicans ATCC 10231 at 250 ug/ml incubated for 48 hrs under dark condition by broth microdilution method relative to control; assay type: functional; details: ATCC 10231, 48 h, read-out: GI; method in brief: as §1
# CCRF-CEM = assay: Growth inhibition of human CCRF-CEM cells at 10 uM incubated for 48 hrs by sulforhodamine B assay; assay type: functional, cell-based; method in brief: as §4
# SNB-19 = assay: Growth inhibition of human SNB19 cells at 10 uM incubated for 48 hrs by sulforhodamine B assay; assay type: functional, cell-based
# Method in brief: (§5)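 NCI-60 single-dose screen at 10 µM for 48 h. Cells were grown in RPMI-1640 with 5% FBS and 2 mM L-glutamine and preincubated 24 h before compound. Time-zero plates were TCA-fixed at compound addition. After exposure, cells were TCA-fixed, stained with SRB and read at 515 nm. Percentage growth was calculated against time-zero and untreated-control absorbances.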
# RXF 393 = assay: Growth inhibition of human RXF393 cells at 10 uM incubated for 48 hrs by sulforhodamine B assay; assay type: functional, cell-based; method in brief: as §2
# COLO 205 = assay: Growth inhibition of human COLO205 cells at 10 uM incubated for 48 hrs by sulforhodamine B assay; assay type: functional, cell-based; method in brief: as §4
# SK-MEL-5 = assay: Growth inhibition of human SK-MEL-5 cells at 10 uM incubated for 48 hrs by sulforhodamine B assay; assay type: functional, cell-based; method in brief: as §5
# PC-3 = assay: Growth inhibition of human PC3 cells at 10 uM incubated for 48 hrs by sulforhodamine B assay; assay type: functional, cell-based; method in brief: as §2
# Candida albicans [5] = assay: Antifungal activity against Candida albicans ATCC 10231 incubated for 48 hrs under dark condition by broth microdilution method; assay type: functional; details: ATCC 10231, 48 h
# Method in brief: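 CLSI M27-A3 broth microdilution in RPMI-1640, DMSO ≤1%, compounds at 250-0.98 µg/mL final. Inoculum 1-5 × 10^3 CFU/mL. Incubated 48 h at 30 °C in a moist dark chamber, read at OD405. MIC80 and MIC50 taken from % inhibition dose-response curves (mean ± SEM, triplicate). Amphotericin B was the positive control.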
# BT-549 = assay: Growth inhibition of human BT549 cells at 10 uM incubated for 48 hrs by sulforhodamine B assay; assay type: functional, cell-based; method in brief: as §4
# Cryptococcus neoformans [6] = assay: Growth inhibition of Cryptococcus neoformans ATCC 32264 at 15.62 ug/ml incubated for 48 hrs under dark condition by broth microdilution method relative to control; assay type: functional; details: ATCC 32264, 48 h, read-out: GI; method in brief: as §1
# HCC 2998 = assay: Growth inhibition of human HCC2998 cells at 10 uM incubated for 48 hrs by sulforhodamine B assay; assay type: functional, cell-based; method in brief: as §4
# 786-0 = assay: Growth inhibition of human 786-0 cells at 10 uM incubated for 48 hrs by sulforhodamine B assay; assay type: functional, cell-based; method in brief: as §4
# Cryptococcus neoformans [7] = assay: Growth inhibition of Cryptococcus neoformans ATCC 32264 at 3.4 ug/ml incubated for 48 hrs under dark condition by broth microdilution method relative to control; assay type: functional; details: ATCC 32264, 48 h, read-out: GI
# Cryptococcus neoformans [8] = assay: Growth inhibition of Cryptococcus neoformans ATCC 32264 at 125 ug/ml incubated for 48 hrs under dark condition by broth microdilution method relative to control; assay type: functional; details: ATCC 32264, 48 h, read-out: GI; method in brief: as §1
# Candida albicans [9] = assay: Growth inhibition of Candida albicans ATCC 10231 at 31.25 ug/ml incubated for 48 hrs under dark condition by broth microdilution method relative to control; assay type: functional; details: ATCC 10231, 48 h, read-out: GI; method in brief: as §1
# RPMI-8226 = assay: Growth inhibition of human RPMI8226 cells at 10 uM incubated for 48 hrs by sulforhodamine B assay; assay type: functional, cell-based; method in brief: as §2
# Klebsiella pneumoniae = assay: Antibacterial activity against carbapenemase positive Klebsiella pneumoniae BAA 1705 after 24 hrs by resazurin dye based microdilution assay; assay type: functional; details: BAA 1705, 24 h; method in brief: as §3
# SR = assay: Growth inhibition of human SR cells at 10 uM incubated for 48 hrs by sulforhodamine B assay; assay type: functional, cell-based; method in brief: as §5
# NCI/ADR-RES = assay: Growth inhibition of human NCI/ADR-RES cells at 10 uM incubated for 48 hrs by sulforhodamine B assay; assay type: functional, cell-based; method in brief: as §2
# Staphylococcus aureus [10] = assay: Antibacterial activity against methicillin-resistant Staphylococcus aureus ATCC 43300 after 24 hrs by resazurin dye based microdilution assay; assay type: functional; details: ATCC 43300, 24 h
# Method in brief: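 Broth microdilution in Mueller Hinton broth, inoculum 5 × 10^5 – 8 × 10^5. Compound stocks diluted in MHB with 5% DMSO and 0.1% Tween 80. Incubation 24 h at 35-37 °C. MIC is the lowest concentration with visible growth inhibition and/or by resazurin (1 mg/mL) read-out. Gentamicin as control. Run in duplicate, replicated at least three times.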
# A498 = assay: Growth inhibition of human A498 cells at 10 uM incubated for 48 hrs by sulforhodamine B assay; assay type: functional, cell-based; method in brief: as §4
Compound,inhibition of growth at 7.8 µg/mL (Candida albicans [1]) [%],growth inhibition (GI) (SF-539),MIC (Staphylococcus aureus [2]) [µg/mL],EC50 (Leishmania panamensis) [µg/mL],growth inhibition (GI) (EKVX),inhibition of growth at 62.5 µg/mL (Candida albicans [3]) [%],inhibition of growth at 250 µg/mL (Candida albicans [4]) [%],growth inhibition (GI) (CCRF-CEM),growth inhibition (GI) (SNB-19),growth inhibition (GI) (RXF 393),growth inhibition (GI) (COLO 205),growth inhibition (GI) (SK-MEL-5),growth inhibition (GI) (PC-3),MIC50 (Candida albicans [5]) [µg/mL],MIC80 (Candida albicans [5]) [µg/mL],growth inhibition (GI) (BT-549),inhibition of growth at 15.62 µg/mL (Cryptococcus neoformans [6]) [%],growth inhibition (GI) (HCC 2998),growth inhibition (GI) (786-0),inhibition of growth at 3.4 µg/mL (Cryptococcus neoformans [7]) [%],other results
COc1cc(C(=O)/C=C/c2cccc(Nc3ccnc4cc(Cl)ccc34)c2)cc(OC)c1OC,2.51,Active,> 1000,5.92,Active,7.6,13.7,Active,Active,Active,Active,Active,Active,≥ 250,≥ 250,Active,0,Active,Active,0,inhibition of growth at 125 µg/mL (Cryptococcus neoformans [8]): 6.74%; inhibition of growth at 31.25 µg/mL (Candida albicans [9]): 6.92%; growth inhibition (GI) (RPMI-8226): Active; MIC (Klebsiella pneumoniae): > 1000 µg/mL; growth inhibition (GI) (SR): Active; growth inhibition (GI) (NCI/ADR-RES): Active; MIC (Staphylococcus aureus [10]): > 1000 µg/mL; growth inhibition (GI) (A498): Active
COc1ccc(C2=NN(c3ccc(Cl)cc3)C(c3cccc(Nc4ccnc5cc(Cl)ccc45)c3)C2)cc1 (stereo unspecified),0,inactive,> 1000,27.7,inactive,5.46,3.08,inactive,inactive,inactive,inactive,inactive,inactive,≥ 250,≥ 250,inactive,12.6,inactive,inactive,7.99,inhibition of growth at 125 µg/mL (Cryptococcus neoformans [8]): 26.7%; inhibition of growth at 31.25 µg/mL (Candida albicans [9]): 1.19%; growth inhibition (GI) (RPMI-8226): inactive; MIC (Klebsiella pneumoniae): > 1000 µg/mL; growth inhibition (GI) (SR): inactive; growth inhibition (GI) (NCI/ADR-RES): inactive; MIC (Staphylococcus aureus [10]): > 1000 µg/mL; growth inhibition (GI) (A498): inactive
